According to paper PMC10979821 (Current pharmaceutical design, 2023):
“Also recorded” adds a separate entry of the source. Where two headings read alike, the source gives them in different places.

Legend:
[1] = Serum pharmacokinetics of THC and metabolites after inhaled or i.p. THC; type: in vivo, female Sprague Dawley rats
[2] = cited from earlier work
rodents = settings: i.p. injected THC; cited from earlier work
[3] = test system: female Sprague Dawley rats; assay: Locomotor activity in OpenField arena after i.p. or inhaled THC; type: in vivo, rat; settings: for vertical plane entries (rearing), total: 45 minute session
How it was run: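 Separate cohort of adult female rats (n=15): habituation session, then five vehicle or THC days, each 3 days apart. Dosing was 2 mg/kg i.p., or 10 min vapour exposure (0.25 mL of 40 or 160 mg/mL; 0.19 or 0.76 mg/kg). Rats entered the arena immediately for 45 min, n=10–15 per group. Analysis: two-way RM ANOVA (time × treatment), Sidak or Tukey post hoc.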

[4] = cited from earlier work; remark: listed apart in the source
[5] = 0.19 mg/kg vaporized/inhaled THC (0.25 mL of 40 mg/mL, 10 min exposure), serum
[6] = 0.76 mg/kg vaporized/inhaled THC (0.25 mL of 160 mg/mL, 10 min exposure), serum
[7] = 2 mg/kg THC i.p., serum, female Sprague Dawley rats
[8] = female, Sprague Dawley, rat, serum, inhaled or intranasal, 0.19 mg/kg
[9] = female, Sprague Dawley, rat, serum, inhaled or intranasal, 0.76 mg/kg
[10] = female, Sprague Dawley, rat, serum, ip, 2 mg/kg

11-hydroxy-delta-9-tetrahydrocannabinol [11-OH-THC]
Tmax ([1]; 0.19 mg/kg vaporized THC, time after conclusion of inhalation): 5 min
Cmax (maximum serum concentration) [1, 5]: 14.4 ± 1.4 ng/mL
Tmax ([1]; 0.76 mg/kg vaporized THC, time after conclusion of inhalation): 5 min
Cmax (maximum serum concentration) [1, 6]: 35.6 ± 7.4 ng/mL
Cmax (maximum serum concentration) [1, 7]: 84.2 ± 19.3 ng/mL
Tmax ([1]; 2 mg/kg THC i.p., time post-injection): 20 min
metabolite level relative to THC ([2]; human, acute inhalation, % of THC): up to 30%

CCCCCc1cc(O)c2c(c1)OC(C)(C)[C@@H]1CCC(C)=C[C@@H]21 [THC, delta-9-tetrahydrocannabinol]
dose at which horizontal locomotion is affected (rodents): ≥ 15 mg/kg
Vss (volume of distribution at steady state) ([1]; 0.19 mg/kg vaporized): 8.6 L/kg
Vss (volume of distribution at steady state) ([1]; 0.76 mg/kg vaporized): 24.4 L/kg
AUC(0-inf) [1, 8]: 87 ng·h/mL
CL/F [1, 8]: 38.3 mL/min/kg
Cmax [1, 8]: 43.3 ng/mL
Tmax [1, 8]: 10 min
Vd/F [1, 8]: 7.4 L/kg
half-life [1, 8]: 132 min
k el [1, 8]: 8.33e-05 s⁻¹
AUC(0-inf) [1, 9]: 94.4 ng·h/mL
CL/F [1, 9]: 142 mL/min/kg
Cmax [1, 9]: 71.6 ng/mL
Tmax [1, 9]: 5 min
Vd/F [1, 9]: 33 L/kg
half-life [1, 9]: 162 min
k el [1, 9]: 8.33e-05 s⁻¹
AUC(0-inf) [1, 10]: 364 ng·h/mL
CL/F [1, 10]: 91.7 mL/min/kg
Cmax [1, 10]: 108 ng/mL
Tmax [1, 10]: 10 min
Vd/F [1, 10]: 26.9 L/kg
half-life [1, 10]: 204 min
k el [1, 10]: 5.56e-05 s⁻¹
fold-change of Cmax values ([1]; increasing inhaled THC dose from 0.19 mg/kg to 0.76 mg/kg): 1.6 fold
plasma concentration Cmax ([2]; human clinical study at a similar dose): 73.81 ± 63.09 ng/mL
plasma Cmax values across individual subjects ([2]; human, 6 subjects given the same dose of THC under the same regime): 70 to 280 ng/mL
mean Cmax of THC ([2]; human, acute THC inhalation, whole blood, lowest mean across studies): 4 ng/mL
mean Cmax ranges in clinical studies ([2]; human, smoked or vaped cannabis at similar doses): 4 to 162 ng/mL
vertical plane entries (rearing), total ([3]; 0.19 mg/kg INH THC vs vehicle): Significantly reduced; also recorded: significantly decreased; also recorded: reduced rearing activity
floor plane distance ([3]; 0.76 mg/kg inhaled THC vs vehicle, at 20 minutes): significantly higher; also recorded: slightly heightened locomotion
horizontal distance traveled or altered thigmotaxis ([3]; 0.76 mg/kg inhaled THC, over a 45-minute period): minimal effect
center distance travelled ([3]; 0.76 mg/kg vaporized THC vs vehicle, at 20 minutes): significantly higher; also recorded: increased center distance travelled
vertical plane entries (rearing), total ([3]; 2 mg/kg i.p. THC vs vehicle): Significantly reduced; also recorded: significant reduction; also recorded: reduced rearing activity
margin distance, post-hoc comparisons ([3]; vaporized THC 0.19 or 0.76 mg/kg vs vehicle): no significant post-hoc comparisons
time of peak THC brain levels ([4]; after THC inhalation in males, ref 35 (Hložek et al.)): 15 min
mean Cmax levels of THC ([4]; female Sprague Dawley rats, 5 minutes post-30 minute inhalation of 200 mg/mL THC): 303 ng/mL
time of peak THC brain levels ([4]; ref 26 (Baglot et al.)): 30 min

CCCCCc1cc(O)c2c(c1)OC(C)(C)C1CCC(C(=O)O)=CC21 (stereo not shown) [THC-COOH, 11-nor-9-carboxy-delta-9-tetrahydrocannabinol]
Cmax (maximum serum concentration) [1, 5]: 20.9 ± 4.1 ng/mL
Cmax (maximum serum concentration) [1, 6]: 19.9 ± 2.2 ng/mL
Cmax (maximum serum concentration) [1, 7]: 87.0 ± 21.8 ng/mL
time detectable in the bloodstream after administration ([2]; humans): ≥ 7 days
